# Assay results from different studies.
# Compare with care: the assays were run in different laboratories.
# Target: RAC-gamma serine/threonine-protein kinase (AKT3, Homo sapiens, UniProt Q9Y243)
Compound,effect on,action,technique,tested at,quantity,value
CNc1cccc2cc(C(=O)Nc3ccc(C(=O)O)cc3)c(=O)[nH]c12,enzyme activity,inhibitor,,10 µM,inhibition,5.8%
Cn1c2c(c3ccc(Cl)c(Cl)c31)C(C#N)C1(CCCC1)NC2=O (stereo not drawn),thermal stability,,DSF,10 µM,ΔTm,-0.1 °C
COc1cc2ncnc(Nc3ccc(Oc4ccccc4)cc3C)c2cc1OC,enzyme activity,inhibitor,,1 µM,inhibition,6%
Cc1ccc(C(=O)Nc2ccc(CN3CCN(C)CC3)c(C(F)(F)F)c2)cc1C#Cc1cnc2cccnn12,enzyme activity,inhibitor,,23.5 nM,remaining activity,100%
Cc1c(NC(=O)c2cc(C(N)=O)nc3cc(F)ccc23)c(C(F)(F)F)nn1Cc1ccc(C(C)(C)C)cc1,cell-free assay,,competition with immobilised ligand,1 µM,remaining binding,100%
O=C(Nc1cnn(-c2csc(C(=O)NC3COC3)c2)c1)Nc1c(F)cccc1Cl,enzyme activity,inhibitor,,5 µM,remaining activity,97.6%
CN1CCC2(CC1)NC(=O)c1c(c3ccc(Cl)c(Cl)c3n1C)C2C#N (racemic),thermal stability,,DSF,10 µM,ΔTm,0 °C
CCCOc1ccc(OC)c(F)c1C(=O)c1ccc(C(=O)N[C@@H]2CNC[C@H]2NC(=O)c2ccc3[nH]ncc3c2)cc1,enzyme activity,inhibitor,,0.5 µM,remaining activity,44%
Cc1ccc(NC(=O)c2ccc(C)c(C(F)(F)F)c2)cc1C#Cc1nn(C2CCC(O)CC2)c2ncnc(N)c12 (stereo not drawn),cell-free assay,,,10 µM,remaining signal,94%
CNC(=O)c1cc(Oc2ccc(NC(=O)Nc3ccc(Cl)c(C(F)(F)F)c3)cc2)ccn1,enzyme activity,inhibitor,,10 µM,inhibition,-1%
COc1ccc2c(c1)O[C@@H](c1ccc(OC)c(OC)c1)C[C@H]2NC(=O)C1(c2ccc3c(c2)OC(F)(F)O3)CC1,cell-free assay,,competition with immobilised ligand,1 µM,remaining binding,100%
Cn1c2c(c3ccc(Cl)c(Cl)c31)C(C#N)C1(CCN(C(=O)OC(C)(C)C)CC1)NC2=O (racemic),thermal stability,,DSF,10 µM,ΔTm,-0.1 °C
CC(C)(O)c1cncc(-c2nc3ccc(F)cc3n2C2CC2)c1,cell-free assay,,competition with immobilised ligand,1 µM,remaining binding,100%
C[C@@H]1CCN(C(=O)CC#N)C[C@@H]1N(C)c1ncnc2[nH]ccc12,cell-free assay,inhibitor,,0.5 µM,remaining signal,85.8%
O=C(N[C@H]1CCCCC/C=C\C2C[C@@]2(C(=O)O)NC(=O)[C@@H]2C[C@@H](Oc3ccncc3)CN2C1=O)OC1CCCC1 (stereo partly drawn),binding,,competition with immobilised ligand,1 µM,remaining binding,94%
CC1(C)NC(=O)c2[nH]c3c(Cl)c(Cl)ccc3c2C1C#N (stereo not drawn),thermal stability,,DSF,10 µM,ΔTm,0 °C
CN(c1ccnc(CNc2nc(Nc3ccc4c(c3)CC(=O)N4)ncc2C(F)(F)F)n1)S(C)(=O)=O,cell-free assay,,competition with immobilised ligand,1 µM,remaining binding,100%
C#Cc1cccc(Nc2ncnc3cc(OCCOC)c(OCCOC)cc23)c1,cell-free assay,,,0.5 µM,remaining signal,74.6%
